Results reported in ChEMBL document CHEMBL4130355, “Development of a series of novel 4-anlinoquinazoline derivatives possessing quinazoline skeleton: Design, synthesis, EGFR kinase inhibitory efficacy, and evaluation of anticancer activities in vitro” (Eur J Med Chem, 2017).

What was measured:
A549 = experiment: Antiproliferative activity against human A549 cells after 72 hrs by MTT assay; format: functional, cell-based; details: A549, 72 h
SH-SY5Y = experiment: Antiproliferative activity against human SH-SY5Y cells after 72 hrs by MTT assay; format: functional, cell-based
MCF7 = experiment: Antiproliferative activity against human MCF7 cells after 72 hrs by MTT assay; format: functional, cell-based; details: MCF7, 72 h
DU-145 = experiment: Antiproliferative activity against human DU145 cells after 72 hrs by MTT assay; format: functional, cell-based; details: DU-145, 72 h
HepG2 [1] = experiment: Antiproliferative activity against human HepG2 cells after 72 hrs by MTT assay; format: functional, cell-based; details: HepG2, 72 h
HepG2 [2] = experiment: Cytotoxicity against human HepG2 cells at 5 uM after 48 hrs by LDH release assay (reference value: 100%); format: functional
In short: (§1)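 HepG2 seeded at 1.0 × 10^5 cells/well, grown 24 h at 37 °C in 5% CO2, then dosed for 48 h. LDH in supernatant read on plate reader per kit. Maximal release (100% cytotoxicity) came from lysis with 2% (V/V) lysate for 1 h at 37 °C; medium-only cells served as natural release. Triplicate, three independent runs.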

HepG2 [3] = experiment: Cytotoxicity against human HepG2 cells at 10 uM after 48 hrs by LDH release assay (reference value: 100%); format: functional
In short: (§2)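 LDH release. HepG2 cells at 1.0 × 10^5/well were incubated 24 h at 37 °C, then treated at 2.5–40 µM for 48 h. Cells lysed with 2% lysate for 1 h gave the full-release (100%) reference; medium-only cells were the low control. LDH in the supernatant was measured per kit. Triplicates, three independent repeats.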

HepG2 [4] = experiment: Cytotoxicity against human HepG2 cells at 2.5 uM after 48 hrs by LDH release assay (reference value: 100%); format: functional; in short: as §2
HepG2 [5] = experiment: Cytotoxicity against human HepG2 cells at 40 uM after 48 hrs by LDH release assay (reference value: 100%); format: functional; in short: as §1
HepG2 [6] = experiment: Cytotoxicity against human HepG2 cells at 20 uM after 48 hrs by LDH release assay (reference value: 100%); format: functional; in short: as §2

| Compound | IC50 (A549) | IC50 (SH-SY5Y) | IC50 (MCF7) | IC50 (DU-145) | IC50 (HepG2 [1]) | Activity (HepG2 [2]) | Activity (HepG2 [3]) | Activity (HepG2 [4]) | Activity (HepG2 [5]) | Activity (HepG2 [6]) |
| --- | --- | --- | --- | --- | --- | --- | --- | --- | --- | --- |
| COc1cc2c(Nc3ccc(C#N)cc3)ncnc2cc1OCCCN1CCN(CCO)CC1 | 9.82 µM | 36.8 µM | 25.2 µM | 29.3 µM | 28.1 µM | – | – | – | – | – |
| COc1cc2c(Nc3ccc(C#N)cc3)ncnc2cc1OCCCN1CCC(C)CC1 | 32.3 µM | 7.9 µM | 43.1 µM | 16.6 µM | 32.1 µM | – | – | – | – | – |
| CCN1CCN(CCCOc2cc3ncnc(Nc4ccc(C#N)cc4)c3cc2OC)CC1 | 16 µM | 5.44 µM | 29.9 µM | 34.4 µM | 9.58 µM | – | – | – | – | – |
| COc1cc2c(Nc3ccc(C#N)cc3)ncnc2cc1OCCCN1CCN(C)CC1 | 48.8 µM | 13 µM | 71.1 µM | 46.5 µM | 13.8 µM | – | – | – | – | – |
| COc1cc2c(Nc3ccc(C#N)cc3)ncnc2cc1OCCCN(CCO)Cc1ccccc1 | 47.4 µM | > 100 µM | > 100 µM | > 100 µM | > 100 µM | – | – | – | – | – |
| CCN1CCN(CCCOc2cc3ncnc(Nc4ccccc4C#N)c3cc2OC)CC1 | 6.91 µM | 12.6 µM | 9.07 µM | 5.87 µM | 2.11 µM | – | – | – | – | – |
| COc1cc2c(Nc3ccccc3C#N)ncnc2cc1OCCCN1CCOCC1 | 46.8 µM | > 100 µM | 98.4 µM | 68.5 µM | 3.68 µM | – | – | – | – | – |
| CCN(CC)CCCOc1cc2ncnc(Nc3ccc(C#N)cc3)c2cc1OC | 50.6 µM | > 100 µM | > 100 µM | 68.9 µM | 59.4 µM | – | – | – | – | – |
| COc1cc2c(Nc3ccc(C#N)cc3)ncnc2cc1OCCCN(CCO)CCO | 26.1 µM | 48.1 µM | 36.8 µM | 20.2 µM | 40.3 µM | – | – | – | – | – |
| COc1cc2c(Nc3ccc(C#N)cc3)ncnc2cc1OCCCN1CCCCC1CCO (stereo not given) | > 100 µM | > 100 µM | > 100 µM | > 100 µM | > 100 µM | – | – | – | – | – |
| COc1cc2ncnc(Nc3ccc(F)c(Cl)c3)c2cc1OCCCN1CCOCC1 [GEFITINIB] | – | – | – | – | – | 48.69% | 45.36% | 42.08% | 47.62% | 45.24% |
| COc1cc2c(Nc3ccc(C#N)cc3)ncnc2cc1OCCCN1CCC(O)CC1 | 29.9 µM | > 100 µM | > 100 µM | 74.9 µM | 67.9 µM | – | – | – | – | – |
| COc1cc2c(Nc3ccc(C#N)cc3)ncnc2cc1OCCCN1CCC(N2CCCCC2)CC1 | 30.7 µM | 9.81 µM | 19.6 µM | 15.6 µM | 8.84 µM | – | – | – | – | – |
| COc1cc2c(Nc3ccccc3C#N)ncnc2cc1OCCCN1CCN(C)CC1 | 23.4 µM | 32.4 µM | 17.8 µM | 19.4 µM | 26.4 µM | – | – | – | – | – |
| COc1cc2c(Nc3cccc(C#N)c3)ncnc2cc1OCCCN1CCCC1 | 39.9 µM | 10.6 µM | 33.9 µM | 19.1 µM | 18.2 µM | – | – | – | – | – |
| COc1cc2c(Nc3ccc(C#N)cc3)ncnc2cc1OCCCN1CCCC1 | 21.8 µM | 8.08 µM | 16.2 µM | 14.4 µM | 20.9 µM | – | – | – | – | – |
| COc1cc2c(Nc3ccc(C#N)cc3)ncnc2cc1OCCCN(C)C | 60.5 µM | 34.9 µM | 45 µM | 35.2 µM | > 100 µM | – | – | – | – | – |

| Compound | IC50 (A549) | IC50 (SH-SY5Y) | IC50 (MCF7) | IC50 (DU-145) | IC50 (HepG2 [1]) | Activity (HepG2 [2]) | Activity (HepG2 [3]) | Activity (HepG2 [4]) | Activity (HepG2 [5]) | Activity (HepG2 [6]) |
| --- | --- | --- | --- | --- | --- | --- | --- | --- | --- | --- |
| COc1cc2c(Nc3cccc(C#N)c3)ncnc2cc1OCCCN1CCCCC1 | 37 µM | 11.2 µM | 44.8 µM | 29.1 µM | 29.5 µM | – | – | – | – | – |
| COc1cc2c(Nc3cccc(C#N)c3)ncnc2cc1OCCCN1CCC(C)CC1 | 18.7 µM | 7.33 µM | 24.4 µM | 17.7 µM | 18.2 µM | – | – | – | – | – |
| COc1cc2c(Nc3cccc(C#N)c3)ncnc2cc1OCCCN1CCN(C)CC1 | 27.7 µM | 6.89 µM | 23.1 µM | 12.1 µM | 18.3 µM | – | – | – | – | – |
| COc1cc2c(Nc3ccccc3C#N)ncnc2cc1OCCCN1CCC(C)CC1 | 22.7 µM | 29 µM | 31.9 µM | 11.9 µM | 4.03 µM | – | – | – | – | – |
| COc1cc2c(Nc3ccc(C#N)cc3)ncnc2cc1OCCCN1CCCCC1 | 23.5 µM | 18.8 µM | 35.1 µM | 24.4 µM | 20.7 µM | – | – | – | – | – |
| COc1cc2c(Nc3ccccc3C#N)ncnc2cc1OCCCN1CCCCC1 | 14.7 µM | 13.4 µM | 15.2 µM | 15.3 µM | 14.2 µM | – | – | – | – | – |
| COc1cc2c(Nc3ccc(C#N)cc3)ncnc2cc1OCCCN1CCN(c2ccncc2)CC1 | 25.4 µM | 31.6 µM | 22.9 µM | 22.9 µM | 12.6 µM | – | – | – | – | – |
| COc1cc2c(Nc3ccc(C#N)cc3)ncnc2cc1OCCCN1CCC(CO)CC1 | > 100 µM | 21.6 µM | 35.1 µM | 53.2 µM | 61.8 µM | – | – | – | – | – |
| COc1cc2c(Nc3ccc(C#N)cc3)ncnc2cc1OCCCN1CCc2ccccc2C1 | > 100 µM | > 100 µM | > 100 µM | > 100 µM | > 100 µM | – | – | – | – | – |
| COc1cc2c(Nc3ccc(C#N)cc3)ncnc2cc1OCCCN1CCC(N(C)C)CC1 | 42.4 µM | 24.3 µM | 31 µM | 28.3 µM | 33.6 µM | – | – | – | – | – |
| COc1cc2c(Nc3ccc(C#N)cc3)ncnc2cc1OCCCN(C)Cc1ccccc1 | > 100 µM | > 100 µM | > 100 µM | > 100 µM | > 100 µM | – | – | – | – | – |
| COc1cc2c(Nc3cccc(C#N)c3)ncnc2cc1OCCCN1CCOCC1 | 65.5 µM | > 100 µM | > 100 µM | 77.8 µM | 1.89 µM | – | – | – | – | – |
| CCN1CCN(CCCOc2cc3ncnc(Nc4cccc(C#N)c4)c3cc2OC)CC1 | 18.7 µM | 6.27 µM | 19.9 µM | 18.2 µM | 13.7 µM | – | – | – | – | – |
| COc1cc2c(Nc3ccc(C#N)cc3)ncnc2cc1OCCCN1CCOCC1 | 59.4 µM | > 100 µM | > 100 µM | 98.2 µM | 0.77 µM | – | – | – | – | – |
| COc1cc2c(Nc3ccc(C#N)cc3)ncnc2cc1OCCCN(C)CCO | 29 µM | 83.7 µM | 41.4 µM | 17.4 µM | 45.2 µM | – | – | – | – | – |
| COc1cc2c(Nc3ccccc3C#N)ncnc2cc1OCCCN1CCCC1 | 21.8 µM | 28.9 µM | 16.2 µM | 18.7 µM | 24.5 µM | – | – | – | – | – |
| CCOC(=O)C1CCN(CCCOc2cc3ncnc(Nc4ccc(C#N)cc4)c3cc2OC)CC1 | 89.9 µM | 47.2 µM | 34.9 µM | 52.3 µM | 57.7 µM | – | – | – | – | – |
